Results taken from publication PMC6147618 (Molecules : A Journal of Synthetic Chemistry and Natural …, 2005).

What was measured:
Caco-2 monolayers = assay: Caco-2 monolayer permeability; type: in vitro ADME; conditions: Hank's balanced salt solution, 25 mM HEPES pH 7.4, 37°C
Outline: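 Caco-2 cells were grown in DMEM with 10% foetal bovine serum, 2mM L-glutamine and 1% non-essential amino acids, at 37°C, 95% humidity and 5% CO2, on Transwell polycarbonate inserts. Transport was run in air at 37°C and 95% humidity, in HBSS with 25mM HEPES (pH 7.4). Values are means ± sd of 5 monolayers, or n = 3 for co-incubation experiments.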

P450 = conditions: cited from earlier work

| SMILES | diffusion across the Caco-2 monolayers (Caco-2 monolayers) | P450-mediated metabolism (P450; in the absence of alkylamide 3) | effect on P450-mediated metabolism of alkylamide 1 (P450; alkylamide 3 present together with 1) |
| --- | --- | --- | --- |
| O=C(/C=C/c1ccc(O)c(O)c1)O[C@@H](C(=O)O)[C@@H](OC(=O)/C=C/c1ccc(O)c(O)c1)C(=O)O [cichoric acid] | non-diffusing |  |  |
| C/C=C\C=C/CC/C=C/C=C/C(=O)NCC(C)C [compound 1, (2E,4E,8Z,10Z)-N-isobutyldodeca-2,4,8,10-tetraenamide] |  | rapid metabolism |  |
| C#CC#CCCCC/C=C/C(=O)NCC(C)C [compound 3, (2E)-N-isobutylundeca-2-ene-8,10-diynamide] | rapidly diffuse |  | prevented the rapid metabolism of 1 |
